Assay results as given in ChEMBL document CHEMBL1158444 (J Med Chem, 2009).
The source made the active and inactive calls. The calls are words filed in the database; no cut-off is given here.

Experiments:
[1] = target: T1, Metabotropic glutamate receptor 4 (Homo sapiens, UniProt Q14833); test: Activity at human mGluR4 receptor expressed in CHO cells assessed as effect on calcium mobilization; type: functional, cell-based
[2] = AUC in Sprague-Dawley rat brain at 10 mg/kg, ip; type: ADME, organism-based; design: dose 10 mg/kg, route intraperitoneal
Outline: (§1)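 Rats dosed intraperitoneally at 10mg/kg with the hydrochloride salt, given as an aqueous microsuspension containing 10% tween 80. Compound levels in brain and plasma were measured at 0.5, 1 and 8 h after administration.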

Plasma [3] = test: Fraction unbound in human plasma by at […]; type: ADME, cell-free
[4] = target: Metabotropic glutamate receptor 1 (Homo sapiens) (UniProt Q13255); test: Activity at human mGluR1
Chain of Metabotropic glutamate receptor 1 (Homo sapiens) (Q13255 19-1194 limits assumed): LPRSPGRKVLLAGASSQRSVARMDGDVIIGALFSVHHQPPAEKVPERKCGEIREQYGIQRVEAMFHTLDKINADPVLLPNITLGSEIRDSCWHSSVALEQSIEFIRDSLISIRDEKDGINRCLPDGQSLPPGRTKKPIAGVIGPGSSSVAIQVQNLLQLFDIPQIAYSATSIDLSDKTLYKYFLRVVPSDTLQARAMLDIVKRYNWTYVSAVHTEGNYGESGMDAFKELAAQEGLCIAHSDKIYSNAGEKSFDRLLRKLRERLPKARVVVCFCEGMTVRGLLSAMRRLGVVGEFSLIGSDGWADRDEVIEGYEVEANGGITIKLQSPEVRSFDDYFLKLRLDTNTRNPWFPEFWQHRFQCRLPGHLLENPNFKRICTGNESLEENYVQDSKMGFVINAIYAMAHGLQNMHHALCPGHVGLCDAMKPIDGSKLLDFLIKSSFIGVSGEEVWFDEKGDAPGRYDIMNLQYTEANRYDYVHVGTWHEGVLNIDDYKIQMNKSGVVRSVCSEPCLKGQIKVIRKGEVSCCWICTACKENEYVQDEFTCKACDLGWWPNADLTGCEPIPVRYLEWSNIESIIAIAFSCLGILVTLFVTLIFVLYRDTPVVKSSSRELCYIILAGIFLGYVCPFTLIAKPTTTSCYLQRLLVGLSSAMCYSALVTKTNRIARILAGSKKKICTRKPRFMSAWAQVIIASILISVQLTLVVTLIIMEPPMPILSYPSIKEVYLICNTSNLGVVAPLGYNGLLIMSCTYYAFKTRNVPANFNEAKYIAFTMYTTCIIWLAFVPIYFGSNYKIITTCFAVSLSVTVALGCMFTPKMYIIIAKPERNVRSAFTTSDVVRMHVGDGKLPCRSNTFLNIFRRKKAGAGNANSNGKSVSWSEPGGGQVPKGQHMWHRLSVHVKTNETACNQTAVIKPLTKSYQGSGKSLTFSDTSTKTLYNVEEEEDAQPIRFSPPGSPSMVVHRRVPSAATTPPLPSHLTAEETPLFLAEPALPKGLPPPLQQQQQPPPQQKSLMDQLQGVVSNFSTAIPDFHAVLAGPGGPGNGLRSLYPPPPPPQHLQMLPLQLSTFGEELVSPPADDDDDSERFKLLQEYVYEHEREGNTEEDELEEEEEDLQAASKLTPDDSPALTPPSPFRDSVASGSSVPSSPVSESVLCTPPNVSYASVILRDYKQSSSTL

[5] = target: T1, Metabotropic glutamate receptor 4; test: Activity at human mGluR4 receptor expressed in CHO cells assessed as effect on calcium mobilization relative to glutamate; type: functional, cell-based
[6] = Metabolic stability in human liver microsomes after 1 hr; type: ADME, Microsome; conditions: read-out: Stability
[7] = target: Metabotropic glutamate receptor 7 (Homo sapiens) (UniProt Q14831); test: Activity at human mGluR7
Chain of Metabotropic glutamate receptor 7 (Homo sapiens) (Q14831 whole entry): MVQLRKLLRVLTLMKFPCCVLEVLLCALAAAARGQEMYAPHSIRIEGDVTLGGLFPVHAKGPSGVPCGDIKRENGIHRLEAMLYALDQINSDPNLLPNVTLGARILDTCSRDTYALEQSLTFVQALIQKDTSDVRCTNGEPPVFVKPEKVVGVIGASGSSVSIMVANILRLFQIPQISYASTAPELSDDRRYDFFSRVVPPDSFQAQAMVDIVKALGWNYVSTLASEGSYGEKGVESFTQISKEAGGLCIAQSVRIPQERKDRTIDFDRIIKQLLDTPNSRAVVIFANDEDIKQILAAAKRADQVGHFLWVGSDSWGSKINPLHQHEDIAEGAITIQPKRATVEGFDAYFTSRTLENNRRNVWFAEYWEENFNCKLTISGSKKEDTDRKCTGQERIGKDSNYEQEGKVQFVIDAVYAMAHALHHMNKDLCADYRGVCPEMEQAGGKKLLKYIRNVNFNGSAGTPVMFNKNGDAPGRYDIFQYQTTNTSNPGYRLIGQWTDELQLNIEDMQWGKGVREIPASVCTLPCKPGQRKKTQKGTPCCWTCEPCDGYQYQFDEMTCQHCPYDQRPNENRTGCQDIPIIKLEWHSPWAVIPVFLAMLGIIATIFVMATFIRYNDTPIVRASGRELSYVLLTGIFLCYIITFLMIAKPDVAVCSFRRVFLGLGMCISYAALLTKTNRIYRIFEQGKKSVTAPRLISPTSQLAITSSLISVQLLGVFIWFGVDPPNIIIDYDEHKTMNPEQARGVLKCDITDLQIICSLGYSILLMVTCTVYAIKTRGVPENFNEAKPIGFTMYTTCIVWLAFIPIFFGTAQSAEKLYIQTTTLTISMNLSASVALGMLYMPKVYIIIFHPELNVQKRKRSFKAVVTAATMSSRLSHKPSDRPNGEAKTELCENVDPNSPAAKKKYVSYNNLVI

[8] = target: Metabotropic glutamate receptor 5 (Homo sapiens) (UniProt P41594); test: Activity at human mGluR5
Chain of Metabotropic glutamate receptor 5 (Homo sapiens) (P41594 21-1212 limits assumed): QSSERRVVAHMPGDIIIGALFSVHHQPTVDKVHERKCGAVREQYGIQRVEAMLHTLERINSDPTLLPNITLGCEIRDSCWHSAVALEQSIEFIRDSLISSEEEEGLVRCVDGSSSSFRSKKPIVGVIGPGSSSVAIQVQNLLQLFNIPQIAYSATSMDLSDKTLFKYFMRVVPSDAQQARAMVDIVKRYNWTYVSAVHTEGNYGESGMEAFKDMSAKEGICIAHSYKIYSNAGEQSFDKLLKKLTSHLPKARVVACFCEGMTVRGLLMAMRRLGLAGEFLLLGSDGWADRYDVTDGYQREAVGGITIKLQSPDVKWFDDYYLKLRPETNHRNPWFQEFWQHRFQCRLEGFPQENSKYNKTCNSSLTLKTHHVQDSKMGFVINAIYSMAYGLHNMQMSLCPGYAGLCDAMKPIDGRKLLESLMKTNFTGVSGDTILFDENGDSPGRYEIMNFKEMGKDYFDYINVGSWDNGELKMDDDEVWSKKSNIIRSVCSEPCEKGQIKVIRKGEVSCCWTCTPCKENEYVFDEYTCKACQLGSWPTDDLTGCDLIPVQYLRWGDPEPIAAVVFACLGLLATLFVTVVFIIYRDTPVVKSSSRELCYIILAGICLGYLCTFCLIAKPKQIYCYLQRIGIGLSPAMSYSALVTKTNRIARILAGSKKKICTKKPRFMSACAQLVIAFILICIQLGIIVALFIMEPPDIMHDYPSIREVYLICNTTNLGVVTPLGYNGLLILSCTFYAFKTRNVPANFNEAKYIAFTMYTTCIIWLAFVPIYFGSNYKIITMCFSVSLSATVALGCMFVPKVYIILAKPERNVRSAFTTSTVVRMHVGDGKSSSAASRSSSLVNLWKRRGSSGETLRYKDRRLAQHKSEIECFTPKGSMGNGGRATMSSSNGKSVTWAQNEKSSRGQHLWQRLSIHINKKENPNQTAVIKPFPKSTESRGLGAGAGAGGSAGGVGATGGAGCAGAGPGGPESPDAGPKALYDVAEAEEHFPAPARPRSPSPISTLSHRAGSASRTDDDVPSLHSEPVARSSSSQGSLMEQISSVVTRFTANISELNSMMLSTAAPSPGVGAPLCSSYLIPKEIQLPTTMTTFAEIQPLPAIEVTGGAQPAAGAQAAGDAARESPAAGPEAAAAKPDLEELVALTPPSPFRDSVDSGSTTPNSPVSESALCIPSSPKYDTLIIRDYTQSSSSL

Plasma [9] = test: AUC in Sprague-Dawley rat plasma at 10 mg/kg, ip; type: ADME, organism-based; design: dose 10 mg/kg, route intraperitoneal; conditions: in vivo
Brain = test: Half life in Sprague-Dawley rat brain at 10 mg/kg, ip; type: ADME, organism-based; design: dose 10 mg/kg, route intraperitoneal; conditions: in vivo; outline: as §1
Plasma [10] = test: Half life in Sprague-Dawley rat plasma at 10 mg/kg, ip; type: ADME, organism-based; design: dose 10 mg/kg, route intraperitoneal; conditions: in vivo; outline: as §1
[11] = Metabolic stability in rat liver microsomes after 1 hr; type: ADME, Microsome; conditions: read-out: Stability
[12] = Cmax in Sprague-Dawley rat brain at 10 mg/kg, ip; type: ADME, organism-based; design: dose 10 mg/kg, route intraperitoneal; outline: as §1
[13] = Apparent oral clearance in Sprague-Dawley rat at 10 mg/kg, ip; type: ADME, organism-based; design: dose 10 mg/kg; conditions: in vivo; outline: as §1
Plasma [14] = test: Cmax in Sprague-Dawley rat plasma at 10 mg/kg, ip; type: ADME, organism-based; design: dose 10 mg/kg, route intraperitoneal; conditions: in vivo
[15] = target: Metabotropic glutamate receptor 3 (Homo sapiens) (UniProt Q14832); test: Activity at human mGluR3
Chain of Metabotropic glutamate receptor 3 (Homo sapiens) (Q14832 23-879 limits assumed): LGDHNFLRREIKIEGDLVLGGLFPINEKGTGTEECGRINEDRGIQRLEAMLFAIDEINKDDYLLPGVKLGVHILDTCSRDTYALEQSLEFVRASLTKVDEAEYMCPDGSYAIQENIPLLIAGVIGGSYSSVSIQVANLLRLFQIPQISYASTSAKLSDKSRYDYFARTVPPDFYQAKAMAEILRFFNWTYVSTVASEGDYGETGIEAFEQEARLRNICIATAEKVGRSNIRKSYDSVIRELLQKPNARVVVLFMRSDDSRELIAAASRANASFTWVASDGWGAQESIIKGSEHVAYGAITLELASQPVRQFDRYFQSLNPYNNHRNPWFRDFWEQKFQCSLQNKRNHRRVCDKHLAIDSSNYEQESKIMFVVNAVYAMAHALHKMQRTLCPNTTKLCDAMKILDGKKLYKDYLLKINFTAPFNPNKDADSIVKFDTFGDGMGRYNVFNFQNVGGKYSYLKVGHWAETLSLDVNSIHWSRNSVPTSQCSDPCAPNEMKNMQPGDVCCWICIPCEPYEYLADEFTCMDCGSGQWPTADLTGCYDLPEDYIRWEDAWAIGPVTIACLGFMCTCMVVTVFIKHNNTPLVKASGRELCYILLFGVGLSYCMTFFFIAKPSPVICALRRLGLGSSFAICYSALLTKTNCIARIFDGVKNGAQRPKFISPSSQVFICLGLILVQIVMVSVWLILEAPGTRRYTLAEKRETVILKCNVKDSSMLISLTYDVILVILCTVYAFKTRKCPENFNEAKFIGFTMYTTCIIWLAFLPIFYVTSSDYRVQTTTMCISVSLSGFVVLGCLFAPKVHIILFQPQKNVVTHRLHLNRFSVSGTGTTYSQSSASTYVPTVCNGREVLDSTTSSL

Plasma [16] = test: Fraction unbound in rat plasma by at […]; type: ADME, cell-free
[17] = target: Metabotropic glutamate receptor 2 (Homo sapiens) (UniProt Q14416); test: Activity at human mGluR2
[18] = target: Metabotropic glutamate receptor 4 (Rattus norvegicus) (UniProt P31423); test: Activity at rat mGluR4 receptor expressed in HEK293 cells assessed as effect on thallium flux relative to glutamate; type: cell-based
[19] = target: Metabotropic glutamate receptor 4 (Rattus norvegicus) (UniProt P31423); test: Activity at rat mGluR4 expressed in HEK293 cells coexpressing Gqi5 protein assessed as fold shifting of glutamate-induced response to left at 30 uM; type: cell-based
[20] = target: Metabotropic glutamate receptor 4 (Rattus norvegicus, UniProt P31423); test: Activity at rat mGluR4 receptor expressed in HEK293 cells assessed as effect on thallium flux
[21] = target: T1, Metabotropic glutamate receptor 4; test: Activity at human mGluR4 expressed in CHO cells coexpressing Gqi5 protein assessed as fold shifting of glutamate-induced response to left at 30 uM; type: cell-based
[22] = target: Metabotropic glutamate receptor 8 (Homo sapiens) (UniProt O00222); test: Activity at human mGluR8 assessed as fold shifting of glutamate-induced response to left

T1 sequence (Q14833 whole entry): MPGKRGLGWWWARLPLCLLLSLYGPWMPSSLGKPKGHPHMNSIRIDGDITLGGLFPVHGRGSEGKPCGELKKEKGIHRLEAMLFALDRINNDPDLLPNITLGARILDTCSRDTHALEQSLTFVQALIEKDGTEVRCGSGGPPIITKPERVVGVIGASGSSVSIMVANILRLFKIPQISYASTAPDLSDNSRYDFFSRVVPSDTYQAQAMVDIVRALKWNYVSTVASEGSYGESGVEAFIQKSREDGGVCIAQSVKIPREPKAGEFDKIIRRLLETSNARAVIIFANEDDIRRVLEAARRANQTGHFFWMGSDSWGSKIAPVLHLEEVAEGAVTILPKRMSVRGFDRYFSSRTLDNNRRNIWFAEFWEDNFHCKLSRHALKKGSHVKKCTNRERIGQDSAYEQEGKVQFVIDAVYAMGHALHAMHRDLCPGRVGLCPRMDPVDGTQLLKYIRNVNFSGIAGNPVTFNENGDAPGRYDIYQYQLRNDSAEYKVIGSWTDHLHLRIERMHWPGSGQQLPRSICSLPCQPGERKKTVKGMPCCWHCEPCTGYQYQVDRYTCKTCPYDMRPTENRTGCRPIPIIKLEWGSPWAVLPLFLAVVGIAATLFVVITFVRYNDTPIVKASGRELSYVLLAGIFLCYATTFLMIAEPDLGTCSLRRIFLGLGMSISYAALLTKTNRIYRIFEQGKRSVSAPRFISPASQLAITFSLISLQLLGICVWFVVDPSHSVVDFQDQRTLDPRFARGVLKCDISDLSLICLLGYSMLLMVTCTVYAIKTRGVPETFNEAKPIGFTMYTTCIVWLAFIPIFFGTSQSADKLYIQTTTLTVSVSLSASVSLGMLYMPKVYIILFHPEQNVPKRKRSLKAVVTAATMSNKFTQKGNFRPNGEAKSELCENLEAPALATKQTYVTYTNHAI

Compound: O=C(Nc1ccc(Cl)c(Cl)c1)c1ccc(-c2ccccc2)o1
- EC50 [1]: > 10000 nM

Compound: O=C(Nc1cccc(OC(F)F)c1)c1ccccn1
- AUC [2]: 976 ng·h/mL
- Fu (Plasma [3]): 4%
- Activity [4]: inactive
- Emax [5]: 235%
- remaining at 1 h [6]: 2.4%
- Activity [7]: inactive
- Activity [8]: > 10 µM
- AUC (Plasma [9]): 99 ng·h/mL
- t1/2 (Brain): 23.4 min
- t1/2 (Plasma [10]): 15.6 min
- remaining at 1 h [11]: 1.4%
- Cmax [12]: 1680 ng/mL
- CL/F [13]: 1420 mL/min/kg
- Cmax (Plasma [14]): 188 ng/mL
- Activity [15]: inactive
- Fu (Plasma [16]): 5.8%
- Activity [17]: inactive
- Emax [18]: 113%

Compound: O=C(Nc1ccc(F)c(C(F)(F)F)c1)c1ccccn1
- fold change (FC) [19]: 2.7
- EC50 [20]: 1000 nM
- Emax [5]: 54%
- EC50 [1]: 1500 nM
- fold change (FC) [21]: 2.1
- Emax [18]: 42%

Compound: COc1cc(NC(=O)c2ccccn2)ccc1Cl
- fold change (FC) [19]: 35.3
- AUC [2]: 705 ng·h/mL
- Fu (Plasma [3]): 2.2%
- Activity [4]: inactive
- Emax [5]: 182%
- remaining at 1 h [6]: 5.3%
- Activity [7]: inactive
- Activity [8]: 5.1 µM
- AUC (Plasma [9]): 173 ng·h/mL
- t1/2 (Brain): 9 min
- t1/2 (Plasma [10]): 114 min
- remaining at 1 h [11]: 1.8%
- Cmax [12]: 1580 ng/mL
- CL/F [13]: 894 mL/min/kg
- Cmax (Plasma [14]): 154 ng/mL
- Activity [15]: inactive
- fold change (FC) [22]: 2.7
- fold change (FC) [21]: 28.1
- Fu (Plasma [16]): 2.4%
- Activity [17]: inactive
- Emax [18]: 109%

Compound: O=C(Nc1ccc(Cl)c(Cl)c1)c1ccno1
- EC50 [1]: > 10000 nM

Compound: O=C(Nc1cccc(Cl)c1)c1ccco1
- EC50 [1]: > 5000 nM
- fold change (FC) [21]: 5

Compound: O=C(Nc1ccc(Cl)c(Cl)c1)c1ccncn1
- Emax [5]: 83%
- EC50 [1]: 2800 nM

Compound: O=C(Nc1ccc(Cl)c(Cl)c1)c1ccsc1
- EC50 [1]: > 10000 nM

Compound: O=C(Nc1ccc(Cl)c(Cl)c1)c1ccccn1
- Emax [5]: 80%
- EC50 [1]: 1400 nM

Compound: O=C(Nc1ccc(Cl)c(Cl)c1)c1cc2ccccc2o1
- EC50 [1]: > 10000 nM

Compound: N#Cc1ccc(NC(=O)c2ccccn2)cc1C(F)(F)F
- EC50 [20]: > 10000 nM
- EC50 [1]: > 10000 nM

Compound: O=C(Nc1ccc(Cl)c(Cl)c1)c1ccco1
- Emax [5]: 135%
- EC50 [1]: > 5000 nM

Compound: COc1cc(NC(=O)c2ccccn2)ncn1
- EC50 [20]: > 10000 nM
- EC50 [1]: > 10000 nM

Compound: O=C(Nc1ccccc1)[C@]12C[C@H]1/C(=N\O)c1ccccc1O2
- fold change (FC) [19]: 8.8
- EC50 [20]: 2030 nM
- Emax [5]: 251%
- Emax [18]: 88%

Compound: O=C(Nc1ccc(Cl)c(Cl)c1)c1ccccc1
- EC50 [1]: > 10000 nM

Compound: O=C(Nc1cccc(Cl)c1)c1ccccn1
- fold change (FC) [19]: 31.4
- EC50 [20]: 290 nM
- Emax [5]: 227%
- EC50 [1]: 1100 nM
- fold change (FC) [21]: 18.1
- Emax [18]: 124%

Compound: O=C(Nc1cccc(C(F)(F)F)n1)c1ccccn1
- EC50 [20]: > 10000 nM
- EC50 [1]: > 10000 nM

Compound: O=C(Nc1ccc(Cl)c(Cl)c1)c1cnccn1
- EC50 [1]: > 10000 nM

Compound: O=C(Nc1cccc(OC(F)(F)F)c1)c1ccccn1
- Fu (Plasma [3]): 0.8%
- Emax [5]: 132%
- remaining at 1 h [6]: 22%
- remaining at 1 h [11]: 20%
- Fu (Plasma [16]): 1.6%
- Emax [18]: 75%

Compound: O=C(Nc1cccc(C(F)(F)F)c1)c1ccccn1
- Fu (Plasma [3]): 1.3%
- Emax [5]: 150%
- remaining at 1 h [6]: 26%
- remaining at 1 h [11]: 19%
- Fu (Plasma [16]): 2.9%
- Emax [18]: 81%

Compound: O=C(Nc1ccc(Cl)c(C(F)(F)F)c1)c1ccccn1
- fold change (FC) [19]: 2.1
- EC50 [20]: 1700 nM
- Emax [5]: 47%
- EC50 [1]: 2100 nM
- fold change (FC) [21]: 1.8
- Emax [18]: 41%

Compound: O=C(Nc1ccc(Cl)c(Cl)c1)C1CCCCC1
- EC50 [1]: > 10000 nM

Compound: Cc1cc(NC(=O)c2ccco2)ccc1Br
- EC50 [1]: > 5000 nM
- fold change (FC) [21]: 4.3

Compound: O=C(Nc1ccc(Cl)c(Cl)c1)c1ccc(Br)o1
- Emax [5]: 62%
- EC50 [1]: 4100 nM

Compound: O=C(Nc1ccc2c(c1)OCO2)c1ccccn1
- EC50 [20]: 500 nM
- Emax [5]: 90%
- EC50 [1]: > 10000 nM
- Emax [18]: 50%

Compound: COc1ccc(NC(=O)c2ccccn2)cc1Cl
- fold change (FC) [19]: 12
- EC50 [20]: 740 nM
- Emax [5]: 161%
- EC50 [1]: 1100 nM
- fold change (FC) [21]: 7.2
- Emax [18]: 108%

Compound: COc1cc(NC(=O)c2ccccn2)ccc1C
- fold change (FC) [19]: 35.3
- EC50 [20]: 210 nM
- Emax [5]: 178%
- EC50 [1]: 560 nM
- fold change (FC) [21]: 16.8
- Emax [18]: 121%

Compound: COc1cc(NC(=O)c2ccccn2)ccc1F
- fold change (FC) [19]: 26.7
- EC50 [20]: 370 nM
- Fu (Plasma [3]): 5.1%
- Activity [4]: inactive
- Emax [5]: 207%
- remaining at 1 h [6]: 3%
- Activity [7]: inactive
- Activity [8]: inactive
- remaining at 1 h [11]: 6.3%
- EC50 [1]: 780 nM
- Activity [15]: inactive
- Activity [22]: inactive
- fold change (FC) [21]: 17.5
- Fu (Plasma [16]): 6.5%
- Activity [17]: inactive
- Emax [18]: 107%

Compound: COc1nc(NC(=O)c2ccccn2)ccc1Cl
- Emax [5]: 95%
- EC50 [1]: > 5000 nM

Compound: Cn1cccc1C(=O)Nc1ccc(Cl)c(Cl)c1
- EC50 [1]: > 10000 nM

Compound: COc1ccc(NC(=O)c2ccccn2)cc1OC
- EC50 [20]: 2400 nM
- Emax [5]: 164%
- EC50 [1]: > 5000 nM
- Emax [18]: 102%
